Assay results reported in BindingDB's records for doi:10.1021/jm000452m (Abbott Laboratories, 2001).

Columns and labels:
[1] = biological target: T1, Vascular cell adhesion protein 1 (Homo sapiens, UniProt P19320); experiment: In vitro potency against TNF alpha induced expression of VCAM-1 on human vascular endothelial cells using CAM ELISA assay
T1 sequence (P19320 whole entry): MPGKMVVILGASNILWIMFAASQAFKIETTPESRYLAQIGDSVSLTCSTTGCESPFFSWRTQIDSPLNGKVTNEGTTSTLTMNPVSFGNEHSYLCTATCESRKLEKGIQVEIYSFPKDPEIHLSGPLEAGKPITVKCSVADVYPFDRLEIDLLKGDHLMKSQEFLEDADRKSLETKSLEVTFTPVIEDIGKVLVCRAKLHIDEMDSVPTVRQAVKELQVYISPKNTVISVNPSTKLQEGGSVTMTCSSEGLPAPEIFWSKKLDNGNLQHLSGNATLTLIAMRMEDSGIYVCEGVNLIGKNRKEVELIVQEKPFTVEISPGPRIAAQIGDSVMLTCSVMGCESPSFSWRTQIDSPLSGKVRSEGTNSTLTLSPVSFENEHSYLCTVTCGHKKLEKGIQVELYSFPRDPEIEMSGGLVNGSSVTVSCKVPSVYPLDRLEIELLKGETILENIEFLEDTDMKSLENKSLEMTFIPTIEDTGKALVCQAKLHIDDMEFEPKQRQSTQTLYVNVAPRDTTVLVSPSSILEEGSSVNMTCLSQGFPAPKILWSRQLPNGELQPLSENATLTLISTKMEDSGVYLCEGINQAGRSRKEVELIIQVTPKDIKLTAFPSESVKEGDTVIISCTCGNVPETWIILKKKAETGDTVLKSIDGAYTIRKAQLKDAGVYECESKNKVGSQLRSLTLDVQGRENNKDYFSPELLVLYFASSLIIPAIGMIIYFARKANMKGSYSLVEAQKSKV
Outline: (§1)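 Surface E-selectin, ICAM-1 or VCAM-1 was detected with mouse monoclonal primary antibody (overnight, 4 °C), then HRP anti-mouse IgG and OPD, with absorbance read at 490 nm. IC50 from triplicates; SEM across repeat triplicate runs.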

[2] = In vitro potency against TNF alpha induced expression of intercellular adhesion molecule-1 on human vascular endothelial cells using CAM ELISA assay
[3] = In vitro potency against TNF alpha induced expression of Selectin E on human vascular endothelial cells using CAM ELISA assay
[4] = biological target: T2, E-selectin (Homo sapiens, UniProt P16581); experiment: In vitro potency against TNF alpha induced expression of Selectin E on human vascular endothelial cells using CAM ELISA assay; outline: as §1
T2 sequence (P16581 whole entry): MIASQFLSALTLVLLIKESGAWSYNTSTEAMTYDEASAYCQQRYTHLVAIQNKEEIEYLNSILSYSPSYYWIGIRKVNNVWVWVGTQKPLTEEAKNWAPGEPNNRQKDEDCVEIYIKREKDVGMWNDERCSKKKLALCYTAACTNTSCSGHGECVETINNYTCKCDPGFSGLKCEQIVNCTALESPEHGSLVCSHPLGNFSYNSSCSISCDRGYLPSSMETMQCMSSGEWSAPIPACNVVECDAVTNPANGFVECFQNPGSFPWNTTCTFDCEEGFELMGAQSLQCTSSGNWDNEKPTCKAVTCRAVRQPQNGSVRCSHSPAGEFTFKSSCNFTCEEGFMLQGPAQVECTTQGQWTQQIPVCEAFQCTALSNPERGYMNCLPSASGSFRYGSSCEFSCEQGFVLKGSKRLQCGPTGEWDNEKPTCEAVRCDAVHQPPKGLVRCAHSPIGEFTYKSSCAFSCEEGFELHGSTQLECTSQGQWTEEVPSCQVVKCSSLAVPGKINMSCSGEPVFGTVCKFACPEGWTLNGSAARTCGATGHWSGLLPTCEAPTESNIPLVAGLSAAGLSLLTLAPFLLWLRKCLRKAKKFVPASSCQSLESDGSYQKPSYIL

[5] = biological target: Intercellular adhesion molecule 1 (Homo sapiens, UniProt P05362); experiment: In vitro potency against TNF alpha induced expression of intercellular adhesion molecule-1 on human vascular endothelial cells using CAM ELISA assay; outline: as §1
Sequence of Intercellular adhesion molecule 1 (P05362 whole entry): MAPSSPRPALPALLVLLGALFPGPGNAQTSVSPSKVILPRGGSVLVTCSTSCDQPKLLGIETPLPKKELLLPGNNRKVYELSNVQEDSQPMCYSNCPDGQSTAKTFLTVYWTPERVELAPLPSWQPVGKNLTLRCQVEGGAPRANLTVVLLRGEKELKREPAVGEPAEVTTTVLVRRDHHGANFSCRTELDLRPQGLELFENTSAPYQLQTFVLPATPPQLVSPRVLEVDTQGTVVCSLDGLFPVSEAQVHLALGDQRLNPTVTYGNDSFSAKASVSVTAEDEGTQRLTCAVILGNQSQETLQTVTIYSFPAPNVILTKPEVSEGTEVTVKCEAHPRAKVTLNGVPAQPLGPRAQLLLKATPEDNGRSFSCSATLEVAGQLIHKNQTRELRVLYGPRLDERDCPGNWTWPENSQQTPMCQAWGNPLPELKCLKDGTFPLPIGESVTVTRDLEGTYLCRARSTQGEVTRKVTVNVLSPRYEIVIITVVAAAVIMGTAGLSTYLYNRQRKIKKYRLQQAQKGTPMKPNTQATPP

| IC50 [1] [µM] | IC50 [2] [nM] | IC50 [3] [nM] | IC50 [4] [nM] | IC50 [5] [nM] | SMILES |
| --- | --- | --- | --- | --- | --- |
| 2.1 | 1800 | 1700 | – | – | Cc1ccc(Sc2cncc3sccc23)cc1 [4-p-Tolylsulfanyl-thieno[2,3-c]pyridine] |
| > 1 | 8 | 13 | – | – | Cc1ccc(Sc2cncc3sc(C(N)=O)cc23)cc1C [4-(3,4-Dimethyl-phenylsulfanyl)-thieno[2,3-c]pyridine-2-carboxylic acid amide] |
| > 4 | > 4000 | > 4000 | – | – | Cc1ccc(Sc2cncc3sc(/C=N/OCC(=O)O)cc23)cc1 [(4-p-Tolylsulfanyl-thieno[2,3-c]pyridin-2-ylmethyleneaminooxy)-acetic acid] |
| > 4 | – | – | 1500 | 1900 | Cc1ccc(Sc2cncc3sc(CN=O)cc23)cc1 [4-p-Tolylsulfanyl-thieno[2,3-c]pyridine-2-carbaldehyde oxime] |
| 19 | 160 | 150 | – | – | Cc1ccc(Sc2cncc3sc(C(N)=S)cc23)cc1 [4-p-Tolylsulfanyl-thieno[2,3-c]pyridine-2-carbothioic acid amide] |
| > 1 | – | – | – | – | Cc1ccc(Sc2cncc3sc(C(N)=O)cc23)cc1 [4-p-Tolylsulfanyl-thieno[2,3-c]pyridine-2-carboxylic acid amide] |
| 0.77 | 54 | 43 | – | – | Cc1ccc(Sc2cncc3sc(C(N)=O)cc23)c(C)c1 [4-(2,4-Dimethyl-phenylsulfanyl)-thieno[2,3-c]pyridine-2-carboxylic acid amide] |
| 46 | 32 | 32 | – | – | Cc1ccc(Sc2cncc3sc(C(=O)NN)cc23)cc1 [4-p-Tolylsulfanyl-thieno[2,3-c]pyridine-2-carboxylic acid hydrazide] |
| > 0.1 | 39 | 44 | – | – | NC(=O)c1cc2c(Sc3ccc(C(F)(F)F)cc3)cncc2s1 [4-(4-Trifluoromethyl-phenylsulfanyl)-thieno[2,3-c]pyridine-2-carboxylic acid amide] |
| > 1 | – | – | 55 | 85 | Cc1ccc(Sc2cncc3sc(C(C)N=O)cc23)cc1 (centres undefined) [1-(4-p-Tolylsulfanyl-thieno[2,3-c]pyridin-2-yl)-ethanone oxime] |

The remaining lines, values behind:

| SMILES | IC50 [1] [µM] | IC50 [2] [nM] | IC50 [3] [nM] | IC50 [4] [nM] | IC50 [5] [nM] |
| --- | --- | --- | --- | --- | --- |
| CCc1cc2c(Cl)ncnc2s1 [4-Chloro-6-ethyl-thieno[2,3-d]pyrimidine] | 18 | > 100000 | 27000 | – | – |
| CCc1cc2c(NCc3ccccc3)ncnc2s1 [Benzyl-(6-ethyl-thieno[2,3-d]pyrimidin-4-yl)-amine] | 59 | 56000 | 49000 | – | – |
| NC(=O)c1cc2c(Sc3ccc(Cl)c(Cl)c3)cncc2s1 [4-(3,4-Dichloro-phenylsulfanyl)-thieno[2,3-c]pyridine-2-carboxylic acid amide] | > 1 | 37 | 100 | – | – |
| CCc1cc2c(=O)[nH]cnc2s1 [MLS000029626] | > 100 | > 100000 | > 100000 | – | – |
| Cc1cccc(Sc2cncc3sc(C(N)=O)cc23)c1 [4-m-Tolylsulfanyl-thieno[2,3-c]pyridine-2-carboxylic acid amide] | > 4 | 140 | 45 | – | – |
| Cc1ccc(Sc2cncc3sc(C(=O)NCCCN4CCOCC4)cc23)cc1 [4-p-Tolylsulfanyl-thieno[2,3-c]pyridine-2-carboxylic acid (3-morpholin-4-yl-propyl)-amide] | > 4 | > 4000 | > 4000 | – | – |
| NC(=O)c1cc2c(Sc3ccccn3)cncc2s1 [4-(Pyridin-2-ylsulfanyl)-thieno[2,3-c]pyridine-2-carboxylic acid amide] | 65 | 2300 | 660 | – | – |
| CCc1cc2c(Sc3nnc(C)s3)ncnc2s1 [6-Ethyl-4-(5-methyl-[1,3,4]thiadiazol-2-ylsulfanyl)-thieno[2,3-d]pyrimidine] | 3.5 | 5000 | 4000 | – | – |
| CCc1cc2c(SCc3ccccc3)ncnc2s1 [4-Benzylsulfanyl-6-ethyl-thieno[2,3-d]pyrimidine] | 17 | 99000 | 95000 | – | – |
| CCc1cc2c(Sc3nnc(N)s3)ncnc2s1 [GNF-Pf-1931] | 2.5 | 6300 | 3000 | – | – |
| Cc1occc1Sc1cncc2sc(C(N)=O)cc12 [4-(2-Methyl-furan-3-ylsulfanyl)-thieno[2,3-c]pyridine-2-carboxylic acid amide] | > 1 | 570 | 600 | – | – |
| Cc1ccc(Sc2ccnc3sc(C(N)=O)cc23)cc1 [4-p-Tolylsulfanyl-thieno[2,3-b]pyridine-2-carboxylic acid amide] | 15 | 39000 | 16000 | – | – |
